Test results reported in ChEMBL document CHEMBL3272319, “Alkyl streptozotocin analogues with improved biological activities” (J Med Chem, 1976).

Columns and labels:
Mus musculus [1] = test: Toxicity in ICR mouse allografted with mouse S180A assessed as mortality at 50 mg/kg, ip qd for 5 days; type: organism-based; set-up: dose 50 mg/kg, route intraperitoneal; conditions: in vivo, 120 h
Outline: (§1)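 Ascites Sarcoma 180 (1 × 10^7 cells) implanted into ICR mice, six per group; compound in saline ip once daily days 1-5; sacrifice on day 7; total packed cell volume (ascites volume × PCV) compared with controls as T/C %; mortality recorded.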

Mus musculus [2] = test: Ratio of compound LD10 to streptozotocin LD10 for JCL-ICR mouse; type: ADME, organism-based; conditions: in vivo
[3] = Antitumor activity against mouse S180A allografted in ICR mouse assessed as tumor growth at 50 mg/kg, ip qd for 5 days measured on day 7 relative to control; type: functional; conditions: route intraperitoneal
Outline: (§2)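 Ascites Sarcoma 180 (1 × 10^7 cells) implanted into ICR mice, six animals per group. Five daily ip injections in saline (days 1–5). Sacrificed day 7. T/C % computed from total packed cell volume (ascites volume × PCV) vs controls. Grades: 100-66 = -, 65-41 = +, 40-11 = ++, 10-0 = +++.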

[4] = Ratio of compound LD50 to streptozotocin LD50 for JCL-ICR mouse; type: ADME, organism-based; conditions: in vivo
Rattus norvegicus [5] = test: Diabetogenic activity in iv dosed Wistar rat assessed as increase in blood sugar level administered as single dose by glucose oxidase method; type: ADME, organism-based; conditions: in vivo
Outline: (§3)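 Male Wistar rats, about 200 g, five per group, fasted 16 h. Single iv dose into the femoral vein in physiological saline, equimolar across compounds. Caudal-vein blood sampled at set times over 24 h. Sugar measured by glucose oxidase.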

Mus musculus [6] = test: Toxicity in ICR mouse allografted with mouse EAC assessed as mortality at 150 mg/kg, ip qd for 5 days; type: organism-based; set-up: dose 150 mg/kg, route intraperitoneal; conditions: in vivo, 120 h
Outline: (§4)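 Ehrlich ascites carcinoma (1 × 10^7 cells) implanted into ICR mice, six per group; compound ip daily for 5 days; mice sacrificed day 7; tumour burden as total packed cell volume (ascites volume × PCV), T/C % vs controls; mortality recorded.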

Mus musculus [7] = test: Toxicity in BDF1 mouse allografted with mouse L1210 cells assessed as mortality at 50 mg/kg, ip qd for 5 days; type: organism-based; set-up: dose 50 mg/kg, route intraperitoneal; conditions: in vivo, 120 h
Outline: (§5)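 L1210 (1 × 10^5 cells) implanted into BDF1 mice, six per group; compound in saline ip once daily days 1-5; effect read as % increase in life span, ILS = [(treated life span/control life span) − 1] × 100.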

Ehrlich [8] = test: Antitumor activity against mouse EAC allografted in ICR mouse assessed as tumor growth at 150 mg/kg, ip qd for 5 days measured on day 7 relative to control; type: functional; conditions: route intraperitoneal
Outline: (§6)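 Ehrlich ascites carcinoma (1 × 10^7 cells) implanted into ICR mice, six per group. Drug in saline ip, qd days 1–5. Mice killed day 7. Total packed cell volume = ascites volume × % packed cell volume; T/C % = TPCV treated/control × 100. Activity graded from T/C.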

[9] = (§7) Acute toxicity in ip dosed JCL-ICR mouse assessed as animal death; type: organism-based; conditions: JCL-ICR, in vivo
Outline: (§8)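 Groups of ten female JCL-ICR mice given single ip dose in physiological saline; deaths followed over 7 days; LD50 (and LD10) derived by Litchfield–Wilcoxon method.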

Mus musculus [10] = test: as §7; type: organism-based; conditions: in vivo; outline: as §8
L1210 [11] = test: Antitumor activity against mouse L1210 cells allografted in BDF1 mouse assessed as increase in host lifespan at 50 mg/kg, ip qd for 5 days relative to control; type: functional; conditions: 120 h, route intraperitoneal; outline: as §5
Mus musculus [12] = test: Toxicity in ICR mouse allografted with mouse S180A assessed as mortality at 25 mg/kg, ip qd for 5 days; type: organism-based; set-up: dose 25 mg/kg, route intraperitoneal; conditions: in vivo, 120 h; outline: as §1
[13] = Antitumor activity against mouse S180A allografted in ICR mouse assessed as tumor growth at 25 mg/kg, ip qd for 5 days measured on day 7 relative to control; type: functional; conditions: route intraperitoneal; outline: as §2
Mus musculus [14] = test: Toxicity in ICR mouse allografted with mouse EAC assessed as mortality at 125 mg/kg, ip qd for 5 days; type: organism-based; set-up: dose 125 mg/kg, route intraperitoneal; conditions: in vivo, 120 h; outline: as §4
Ehrlich [15] = test: Antitumor activity against mouse EAC allografted in ICR mouse assessed as tumor growth at 125 mg/kg, ip qd for 5 days measured on day 7 relative to control; type: functional; conditions: route intraperitoneal; outline: as §6
Bacillus subtilis = test: Antibacterial activity against Bacillus subtilis ATCC 6633 assessed as growth inhibition after 18 hrs by broth dilution method; type: functional; conditions: ATCC 6633, 18 h
Outline: (§9)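 Twofold serial dilutions in heart infusion broth. Inoculum was a 24-h heart infusion broth culture diluted 100-fold in physiological saline. Tubes incubated 30 °C for 18 h; the table footnote gives 32 °C for 24 h. MIC in µg/ml is the lowest level giving complete growth inhibition.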

Klebsiella pneumoniae = test: Antibacterial activity against Klebsiella pneumoniae ATCC 10031 assessed as growth inhibition after 18 hrs by broth dilution method; type: functional; conditions: ATCC 10031, 18 h; outline: as §9
Micrococcus luteus = test: Antibacterial activity against Sarcina lutea ATCC 9341 assessed as growth inhibition after 18 hrs by broth dilution method; type: functional; conditions: ATCC 9341, 18 h; outline: as §9
Salmonella typhi = test: Antibacterial activity against Salmonella typhi IFM 3020 assessed as growth inhibition after 18 hrs by broth dilution method; type: functional, Salmonella enterica subsp. enterica serovar Typhi; conditions: Salmonella enterica, IFM 3020, 18 h
Outline: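 Twofold serial dilutions in heart infusion broth; inoculum from 24 h heart infusion broth culture diluted 100-fold in physiological saline; tubes incubated 30 °C for 18 h; MIC (µg/ml) = lowest level giving complete growth inhibition.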

Rattus norvegicus [16] = test: Diabetogenic activity in Wistar rat assessed as increase in blood sugar level at 68 mg/kg, iv administered as single dose by glucose oxidase method; type: ADME, organism-based; set-up: dose 68 mg/kg, route intravenous; conditions: in vivo; outline: as §3
Escherichia coli = test: Antibacterial activity against Escherichia coli NIHJ JC-2 assessed as growth inhibition after 18 hrs by broth dilution method; type: functional; conditions: NIHJ JC-2, 18 h; outline: as §9
Pseudomonas fluorescens = test: Antibacterial activity against Pseudomonas fluorescens NIHJ B-254 assessed as growth inhibition after 18 hrs by broth dilution method; type: functional; conditions: NIHJ B-254, 18 h; outline: as §9
Shigella sonnei = test: Antibacterial activity against Shigella sonnei assessed as growth inhibition after 18 hrs by broth dilution method; type: functional; outline: as §9
Proteus vulgaris = test: Antibacterial activity against Proteus vulgaris AHU 1469 assessed as growth inhibition after 18 hrs by broth dilution method; type: functional; conditions: AHU 1469, 18 h; outline: as §9
Enterococcus faecalis = test: Antibacterial activity against Streptococcus faecalis ATCC 10541 assessed as growth inhibition after 18 hrs by broth dilution method; type: functional; conditions: ATCC 10541, 18 h; outline: as §9
Staphylococcus aureus = test: Antibacterial activity against Staphylococcus aureus FDA 209P JC-1 assessed as growth inhibition after 18 hrs by broth dilution method; type: functional; conditions: FDA 209P JC-1, 18 h; outline: as §9
Mus musculus [17] = test: Toxicity in BDF1 mouse allografted with mouse L1210 cells assessed as mortality at 100 mg/kg, ip qd for 5 days; type: organism-based; set-up: dose 100 mg/kg, route intraperitoneal; conditions: in vivo, 120 h; outline: as §5
L1210 [18] = test: Antitumor activity against mouse L1210 cells allografted in BDF1 mouse assessed as increase in host lifespan at 100 mg/kg, ip qd for 5 days relative to control; type: functional; conditions: 120 h, route intraperitoneal; outline: as §5

SMILES | Activity (Mus musculus [1]) | Ratio (Mus musculus [2]) | T/C [3] | selectivity ratio [4] | Activity (Rattus norvegicus [5]) | Activity (Mus musculus [6]) | Activity (Mus musculus [7]) | T/C (Ehrlich [8]) | LD50 [9] | LD10 (Mus musculus [10]) | ILS at 50 mg/kg (L1210 [11]) | Activity (Mus musculus [12]) | T/C [13] | Activity (Mus musculus [14]) | T/C (Ehrlich [15]) | other results
CCCCO[C@H]1O[C@H](CO)[C@@H](O)[C@H](O)[C@H]1NC(=O)N(C)N=O | Non-toxic | 2 | 20% | 2 | Non-toxic | Non-toxic | Non-toxic | 16% | 2000 mg/kg | 1200 mg/kg | 30% |  |  |  |  | 
CCCCO[C@@H]1O[C@H](CO)[C@@H](O)[C@H](O)[C@H]1NC(=O)N(C)N=O |  | 2 |  | 2 | Non-toxic | Non-toxic | Non-toxic | 4% | 1580 mg/kg | 1100 mg/kg | 33% | Non-toxic | 40% |  |  | 
CCCCO[C@H]1O[C@H](CO)[C@@H](O)[C@H](O)[C@H]1NC(=O)N(CCCC)N=O | Non-toxic | 2 | 80% | 2 | Non-toxic |  |  |  | 660 mg/kg | 410 mg/kg |  |  |  | Non-toxic | 53% | 
CO[C@H]1O[C@H](CO)[C@@H](O)[C@H](O)[C@H]1NC(=O)N(C)N=O |  | 2 |  | 2 |  | Non-toxic | Non-toxic | 16% | 1930 mg/kg | 1380 mg/kg | 35% | Non-toxic | 37% |  |  | MIC (Bacillus subtilis): > 1000 µg/mL; MIC (Klebsiella pneumoniae): > 1000 µg/mL; MIC (Micrococcus luteus): > 1000 µg/mL; MIC (Salmonella typhi): > 1000 µg/mL; Activity (Rattus norvegicus [16]): Non-toxic; MIC (Escherichia coli): > 1000 µg/mL; MIC (Pseudomonas fluorescens): > 1000 µg/mL; MIC (Shigella sonnei): > 1000 µg/mL; MIC (Proteus vulgaris): > 1000 µg/mL; MIC (Enterococcus faecalis): > 1000 µg/mL; MIC (Staphylococcus aureus): > 1000 µg/mL
CCCN(N=O)C(=O)N[C@H]1[C@@H](OC)O[C@H](CO)[C@@H](O)[C@@H]1O | Non-toxic |  | 55% |  | Non-toxic |  |  |  |  |  |  |  |  | Non-toxic | 61% | 
CCCN(N=O)C(=O)N[C@H]1[C@H](OC)O[C@H](CO)[C@@H](O)[C@@H]1O | Non-toxic |  | 69% |  | Non-toxic |  |  |  |  |  |  |  |  | Non-toxic | 72% | Activity (Mus musculus [17]): Non-toxic; ILS at 100 mg/kg (L1210 [18]): 7%
